High-throughput results: PubChem, The Scripps Research Institute Molecular Screening Center
Compounds with a hit are over-represented: about 1.7% of the library has one in this group of screens.
HIV Rev-RRE inh – inhibitors of HIV-1 Rev-RRE RNA interaction; 97,000 tested, 0.79% active; P05866; inhibition, % at 8 µM; Rev peptide-RRE RNA binding, FRET;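 active = inhibition above the screen-wide mean plus 3 SD, cut at about 35% in these data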
Target sequence (P05866 whole entry, looked up): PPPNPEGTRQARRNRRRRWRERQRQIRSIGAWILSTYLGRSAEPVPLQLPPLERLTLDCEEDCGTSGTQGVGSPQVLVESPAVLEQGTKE
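Test system: labelled RRE RNA duplex and labelled Rev peptide. Times: 5 min compound–RNA preincubation, then 15 min with peptide, 25 °C. Doses: single-dose 8 µM. Measured by: FRET, excitation 480 nm, emission 540 nm donor and 671 nm acceptor. Measure: % inhibition of FRET ratio versus controls.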
S1P2 antag – antagonists of human S1P2 receptor | cell-based S1P2 antagonist assay, inhibition at 5 uM | inhibition, % at 5 µM | 97,000 tested, 0.21% active | AID 736; in the data active = inhibition above about 45%;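 also: CRE beta-lactamase reporter cells expressing human S1P2 stimulated with S1P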
GALR2 blocker – blocks the human galanin receptor 2 | GALR2-expressing cells, antagonist mode | O43603 | inhibition, % at 4 µM | AID 828 | 140,000 tested, 0.39% active; in the data active = inhibition above about 27%;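 also: cells stimulated with galanin 1-16 at roughly its EC80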
Target sequence (O43603 whole entry, looked up): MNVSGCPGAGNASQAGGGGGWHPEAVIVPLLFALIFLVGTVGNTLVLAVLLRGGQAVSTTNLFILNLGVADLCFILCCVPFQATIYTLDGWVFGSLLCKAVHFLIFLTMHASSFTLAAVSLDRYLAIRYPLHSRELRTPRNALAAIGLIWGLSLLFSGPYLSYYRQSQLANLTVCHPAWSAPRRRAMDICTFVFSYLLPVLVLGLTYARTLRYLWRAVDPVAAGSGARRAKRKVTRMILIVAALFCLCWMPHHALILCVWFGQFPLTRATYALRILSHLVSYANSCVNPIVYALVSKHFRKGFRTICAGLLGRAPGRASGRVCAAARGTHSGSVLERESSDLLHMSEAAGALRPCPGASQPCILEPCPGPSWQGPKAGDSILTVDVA
GALR2 ag – activates the human galanin receptor 2; O43603; activation, % (test concentration not listed); GALR2-expressing cells, agonist activation read-out; 140,000 tested, 0.48% active; in the data active = activation above about 5%, passing the limit was not always enough
S1P2 ag – activates the human S1P2 receptor | O95136 | 97,000 tested, 0.46% active | AID 729 | S1P2-expressing cell line, agonist reporter read-out | activation, % at 4.5 µM; in the data active = activation above about 16%
EphB4 antag – antagonists of human EphB4-ephrin-B2 interaction; P54760; EphB4 LBD / TNYL-RAW-Alexa532 peptide, fluorescence polarization; inhibition, % at 7 µM; 97,000 tested, 0.15% active; AID 720;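 active = inhibition above the screen-wide mean inhibition plus 3 SD, cut at about 15% in these data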
A number is an active result; [ ] = another dose, or the depositor's remark.

How did O=C(c1ccc(Cl)cc1)C1C2C(=O)N(c3ccccc3)C(=O)C2C2CCCN21 (stereo not drawn) do in these assays?
HIV Rev-RRE inh: 58.0; S1P2 antag: inactive; GALR2 blocker: inactive; GALR2 ag: inactive; S1P2 ag: inactive; EphB4 antag: inactive

How did Cc1cccc(-c2c3c(=O)n(C)c(=O)n(C)c3c3nnc4ccccc4n23)c1 do in these assays?
HIV Rev-RRE inh: 48.7; S1P2 antag: inactive; GALR2 blocker: inactive; GALR2 ag: inactive; S1P2 ag: inactive; EphB4 antag: inactive

Results for CCN(CC)c1ccc(/C=N/N(c2ccccc2)c2ccccc2)c(O)c1 ?
GALR2 blocker: inactive; GALR2 ag: inactive

What do the screens show for `CCCOC(=O)Nc1nc2ccccc2o1`?
HIV Rev-RRE inh: 38.2; S1P2 antag: inactive; GALR2 blocker: inactive; GALR2 ag: inactive; S1P2 ag: inactive; EphB4 antag: inactive

What do the screens show for `COc1ccc(OC)c(NC(=O)c2cn(C)c(=O)c3cc(OC)c(OC)cc23)c1`?
HIV Rev-RRE inh: inactive; S1P2 antag: inactive; GALR2 blocker: inactive; GALR2 ag: inactive; S1P2 ag: 33; EphB4 antag: inactive

How did CCNc1cc2oc(=O)c(CN3CCOCC3)c(C)c2cc1C do in these assays?
HIV Rev-RRE inh: 79; S1P2 antag: inactive; GALR2 blocker: inactive; GALR2 ag: inactive; S1P2 ag: inactive; EphB4 antag: inactive

What do the screens show for `O=C(CSc1nnc(COc2ccccc2)n1-c1ccccc1)c1cccs1`?
GALR2 blocker: inactive; GALR2 ag: inactive

Results for CCCCC(=O)Nc1ccc(C(=O)Nc2nc(CC(=O)OCC)cs2)cc1 ?
HIV Rev-RRE inh: inactive; S1P2 antag: inactive; GALR2 blocker: inactive; GALR2 ag: inactive; S1P2 ag: inactive; EphB4 antag: inactive

Results for CCOC(=O)Nc1ccc2c(c1)N(C(=O)CCN1CCN3CCCC3C1)c1ccccc1CC2 (stereo not drawn) ?
HIV Rev-RRE inh: inactive; S1P2 antag: inactive; GALR2 blocker: inactive; GALR2 ag: inactive; S1P2 ag: inactive; EphB4 antag: inactive

Results for Cc1noc2ncnc(Sc3ccccc3Cl)c12 ?
HIV Rev-RRE inh: inactive; S1P2 antag: 55.3; GALR2 blocker: inactive; GALR2 ag: inactive; S1P2 ag: inactive; EphB4 antag: inactive

How did COc1ccc(C(=O)Nc2cc(OC)ccc2OC)cc1 do in these assays?
HIV Rev-RRE inh: inactive; S1P2 antag: inactive; GALR2 blocker: inactive; GALR2 ag: inactive; S1P2 ag: inactive; EphB4 antag: inactive

What do the screens show for `O=c1[nH]c(Nc2ccccc2)cc2ccccc12`?
HIV Rev-RRE inh: 61.3; S1P2 antag: inactive; GALR2 blocker: inactive; GALR2 ag: inactive; S1P2 ag: inactive; EphB4 antag: inactive

Results for CC(=O)Nc1ccc(-n2nnnc2SCC(=O)N2CCN(C(=O)c3ccco3)CC2)cc1 ?
HIV Rev-RRE inh: inactive; S1P2 antag: inactive; GALR2 blocker: inactive; GALR2 ag: inactive; S1P2 ag: inactive; EphB4 antag: inactive

How did COc1ccc2[nH]c(=O)c(CN(Cc3ccccc3)Cc3nnnn3CC3CCCO3)cc2c1 (stereo not drawn) do in these assays?
HIV Rev-RRE inh: inactive; S1P2 antag: inactive; GALR2 blocker: inactive; GALR2 ag: inactive; S1P2 ag: inactive; EphB4 antag: 15.6

What do the screens show for `CCCCOC(=O)C1C2C=CC3(CN(CCc4ccccc4)C(=O)C13)O2` (stereo not drawn)?
HIV Rev-RRE inh: inactive; S1P2 antag: inactive; GALR2 blocker: inactive; GALR2 ag: inactive; S1P2 ag: inactive; EphB4 antag: inactive

What do the screens show for `CNC(=O)c1ccc(-c2sc3nc(N4CCOCC4)c4c(c3c2N)CC(C)(C)OC4)o1`?
HIV Rev-RRE inh: inactive; S1P2 antag: inactive; GALR2 blocker: inactive; GALR2 ag: inactive; S1P2 ag: inactive; EphB4 antag: inactive

Results for CCOC(=O)C1CSC(CC(=O)Nc2ccc(Cl)c(Cl)c2)C(=O)N1 (stereo not drawn) ?
HIV Rev-RRE inh: inactive; S1P2 antag: inactive; GALR2 blocker: inactive; GALR2 ag: inactive; S1P2 ag: inactive; EphB4 antag: inactive

Results for CC1CCCCC1NC(=O)c1ccc2c(c1)[nH]c(=O)n2C1CCCC1 (stereo not drawn) ?
HIV Rev-RRE inh: inactive; S1P2 antag: inactive; GALR2 blocker: inactive; GALR2 ag: inactive; S1P2 ag: inactive; EphB4 antag: inactive

Results for CCN1C(=O)N/C(=C/c2ccc(C)o2)C1=O ?
GALR2 blocker: inactive; GALR2 ag: inactive

Results for CCOc1ccc(C(CCc2ccccc2)NC(=O)c2ccccc2F)cc1OCC (stereo not drawn) ?
HIV Rev-RRE inh: inactive; S1P2 antag: inactive; GALR2 blocker: inactive; GALR2 ag: inactive; S1P2 ag: inactive; EphB4 antag: 18

Results for N#Cc1c(-c2ccccc2)ccn(Cc2ccc(Cl)cc2)c1=O ?
HIV Rev-RRE inh: inactive; S1P2 antag: inactive; GALR2 blocker: inactive; GALR2 ag: inactive; S1P2 ag: inactive; EphB4 antag: inactive

How did C1=C(c2ccc(-c3ccccc3)cc2)Nc2ncnn2C1c1ccco1 (stereo not drawn) do in these assays?
HIV Rev-RRE inh: 118[fluorescence artefact?]; S1P2 antag: inactive; GALR2 blocker: inactive; GALR2 ag: inactive; S1P2 ag: inactive; EphB4 antag: inactive
